For three molecules, Activity and inhibition results are on record in ChEMBL document CHEMBL1156515.

The source made the active and inactive calls. No cut-off for these calls is given here.

Assay [1] is filed under the species Mus musculus. The assay is described as follows: Effect on acetyl-CoA carboxylase phosphorylation in mouse embryonic fibroblasts expressing AMPK-alpha1+/+alpha2+/+ upto 300 uM after 4 hrs by Western blot.
Assay [2] relates to HeLa. As to the kind of experiment: Effect on acetyl-CoA carboxylase phosphorylation in HeLa cells at 1 uM after 5 mins by densitometry. Type of assay: cell-based. The procedure, abridged:
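HeLa cells grown in MEM with 10% FBS, NEAA and antibiotics. Cells were exposed for 5 min, with or without 1 h STO-609 (10 µg/ml) pretreatment, then lysed in NP-40 buffer. Lysates (10-30 µg protein) were Western blotted for phospho-ACC with ECL detection, and densitometry was given in arbitrary units. Means ± SEM of duplicates, representative of 2 or more experiments.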

The subject of assay [3] is HeLa. As to the kind of experiment: Effect on AMPK activation in HeLa cells at 1 uM after 5 mins by immunoprecipitate kinase assay. In kind it is cell-based. The procedure, abridged:
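HeLa cells grown in Minimum Essential Eagle's Medium with 10% FBS, NEAA, penicillin and streptomycin. Cells were exposed for 5 min, with or without 1 h pretreatment with STO-609 (10 µg/ml). They were lysed in ice-cold NP-40 buffer, and AMPK activity was measured by immunoprecipitate kinase assay. Means ± SEM of duplicates, representative of 2 or more experiments.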

Assay [4] is filed under the species Mus musculus. As to the kind of experiment: Effect on AMPK phosphorylation in LKB1-/- mouse longus muscle tissue at 2 mM uM by Western blot. Type of assay: tissue-based. An outline of the steps:
(§1)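 EDL muscle from fasted LKB1+/+ or muscle-LKB1−/− mice, incubated 1 hr at 37°C in KRB pH 7.4 with 2 mM pyruvate, gassed 95% O2/5% CO2, with 2 mM AICAR. Lysates immunoblotted with phospho-Thr172 AMPK and phospho-ACC antibodies; ECL bands quantified by CCD imaging.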

The target in assay [5] is 5'-AMP-activated protein kinase catalytic subunit alpha-1 (Rattus norvegicus) (UniProt P54645). As to the kind of experiment: Effect on GST fused rat AMPKalpha1 (1-333) kinase activation in presence of recombinant CaMKKbeta by Western blot. An outline of the steps:
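GST fusions of rat AMPKα1 kinase domain, with or without the autoinhibitory region, made in bacteria and glutathione-Sepharose purified. Pre-incubated with MgATP with or without recombinant human CaMKKβ to phosphorylate Thr-172. Activity then measured with or without 1 µM compound, or samples Western blotted with anti-GST and anti-pT172.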

Assay [6] relates to HeLa. The assay is described as follows: Effect on AMPK phosphorylation in HeLa cells at 100 uM after 1 hr by immunoprecipitate kinase assay.
Assay [7] deals with Serine/threonine-protein kinase pim-1 (Homo sapiens) (UniProt P11309). As to the kind of experiment: Inhibition of PIM1 at 10 uM. An outline of the steps: (§2)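 Single-concentration selectivity screen at 10 µM across a 76-protein-kinase panel, assayed per earlier methods. Duplicate assays; activity expressed as % of no-compound control ± standard deviation.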
For assay [8], the species on record is Mus musculus. The assay is described as follows: Increase in acetyl-CoA carboxylase phosphorylation in TAK1-/- mouse embryonic fibroblast at 100 uM after 1 hr by densitometry. The procedure, abridged:
(§3)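 TAK1+/+ and TAK1−/− MEFs treated with 100 µM compound for 1 hr; lysates Western blotted and ACC phosphorylation quantified by densitometry in arbitrary units. Means ± SEM of duplicates, representative of 2 or more experiments.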

In assay [9] the test system is HeLa. As to the kind of experiment: Reduction of AMPK activation in HeLa cells at 100 uM after 1 hr in presence of STO-609 by immunoprecipitate kinase assay. Type of assay: cell-based. An outline of the steps: (§4)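 HeLa cells (MEM, 10% FBS, NEAA, penicillin/streptomycin) given 100 µM compound for 1 hr, with or without STO-609 (10 µg/ml) for 1 hr beforehand. Lysates in ice-cold NP-40 buffer; AMPK activity by immunoprecipitate kinase assay and Thr-172 phosphorylation by Western blot. Means ± SEM of duplicates, representative of 2 or more experiments.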

A further assay concerns Hepatocyte. As to the kind of experiment: Effect on acetyl-CoA carboxylase phosphorylation in wild type AMPK expressing mouse AMPK-alpha1+/+alpha2+/+ primary hepatocytes upto 200 uM after 4 hrs by Western blot. Type of assay: cell-based. The procedure, abridged:
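Primary hepatocytes from AMPKα1+/+α2+/+ mice exposed to compound concentrations up to 200 µM for 4 hr. Lysates immunoblotted with phosphospecific and total ACC antibodies.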

For assay [10], the system named is HeLa. As to the kind of experiment: Effect on AMPK phosphorylation in HeLa cells at 100 uM after 1 hr by immunoprecipitate kinase assay. Type of assay: cell-based. An outline of the steps: as §4
The species named for assay [11] is Rattus norvegicus. The assay is described as follows: Effect on interaction between rat GST fused AMPK glycogen binding domain and glycogen at 0.5 uM. The procedure, abridged:
(§5)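 β1 glycogen-binding domain (residues 65-182) fused to GST, expressed in E. coli BL21 and glutathione-purified. 2 µg incubated with bovine liver glycogen coupled to Sepharose in 50 mM Tris-HCl pH 7.5, 150 mM NaCl with compound. Load, supernatant and pellet anti-GST immunoblotted on infrared imager.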

The species named for assay [12] is Mus musculus. As to the kind of experiment: Effect on AMPK phosphorylation in LKB1-/- mouse longus muscle tissue at 100 uM by Western blot. In kind it is tissue-based. The procedure, abridged:
(§6)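 Extensor digitorum longus from overnight-fasted LKB1+/+ or muscle-specific LKB1−/− mice, mounted and incubated 1 hr at 37°C in KRB (pH 7.4, 2 mM pyruvate, gassed 95% O2/5% CO2) with compound (stock in DMSO); controls 0.1% DMSO. Muscles snap-frozen; lysates Western blotted for pT172 AMPK and pACC.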

Assay [13] is filed under the species Mus musculus. The assay is described as follows: Effect on acetyl-CoA carboxylase phosphorylation in mouse embryonic fibroblasts expressing AMPK-alpha1+/+alpha2+/+ upto 300 uM by Western blot. An outline of the steps:
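MEFs from AMPKα1+/+/α2+/+ mice (DMEM, 10% FBS, NEAA, 1 mM pyruvate, antibiotics) given compound at graded concentrations up to 300 µM for 1 h. Lysates Western blotted for phospho- and total ACC, quantified by densitometry (arbitrary units). Means ± SEM of duplicates, representative of 2 or more experiments.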

For assay [14], the species on record is Mus musculus. The assay is described as follows: Effect on acetyl-CoA carboxylase phosphorylation in wild type LKB1+/+ mouse longus muscle tissue at 2 mM uM by Western blot. Type of assay: tissue-based. An outline of the steps:
as §1

The test system of assay [15] is HeLa. As to the kind of experiment: Reduction of acetyl-CoA carboxylase phosphorylation in HeLa cells at 100 uM after 1 hr in presence of STO-609 by densitometry. Type of assay: cell-based. An outline of the steps: (§7)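 HeLa cells exposed to 100 µM compound for 1 hr, with or without a 1 hr pretreatment with STO-609 (10 µg/ml). Lysates Western blotted for phospho-ACC, quantified by densitometry in arbitrary units. Means ± SEM of duplicates; 2 or more experiments.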

Assay [16] is filed under the species Rattus norvegicus. As to the kind of experiment: Effect on interaction between rat GST fused AMPK glycogen binding domain and glycogen at 5 uM. The procedure, abridged: as §5
The species entered for assay [17] is Mus musculus. As to the kind of experiment: Effect on acetyl-CoA carboxylase phosphorylation in mouse embryonic fibroblasts expressing AMPK-alpha1+/+alpha2+/+ at 100 uM after 15 mins by Western blot.
For assay [18], the species on record is Mus musculus. The assay is described as follows: Effect on AMPK phosphorylation in wild type LKB1+/+ mouse longus muscle tissue at 100 uM by Western blot. Type of assay: tissue-based. The procedure, abridged:
as §6

Assay [19] concerns HeLa. The assay is described as follows: Effect on acetyl-CoA carboxylase phosphorylation in HeLa cells at 100 uM after 1 hr by densitometry. Type of assay: cell-based. The procedure, abridged:
as §7

The species entered for assay [20] is Mus musculus. The assay is described as follows: Effect on acetyl-CoA carboxylase phosphorylation in LKB1-/-mouse longus muscle tissue at 2 mM uM by Western blot. Type of assay: tissue-based. An outline of the steps:
as §1

The species entered for assay [21] is Mus musculus. As to the kind of experiment: Effect on AMPK phosphorylation in wild type LKB1+/+ mouse longus muscle tissue at 2 mM uM by Western blot. Type of assay: tissue-based. The procedure, abridged: as §1
Assay [22] is filed under the species Mus musculus. As to the kind of experiment: Effect on acetyl-CoA carboxylase phosphorylation in wild type LKB1+/+ mouse longus muscle tissue at 100 uM by Western blot. Type of assay: tissue-based. An outline of the steps:
as §6

Assay [23] has as its system HeLa. The assay is described as follows: Reduction of AMPK phosphorylation in HeLa cells at 100 uM after 1 hr in presence of STO-609 by immunoprecipitate kinase assay. In kind it is cell-based. An outline of the steps: as §4
For assay [24], the species on record is Mus musculus. As to the kind of experiment: Increase in acetyl-CoA carboxylase phosphorylation in TAK1+/+ mouse embryonic fibroblast at 100 uM after 1 hr by densitometry. An outline of the steps: as §3
Assay [25] has as its target 5'-AMP-activated protein kinase catalytic subunit alpha-1 (Rattus norvegicus) (UniProt P54645). As to the kind of experiment: Activation of rat AMPK alpha-1-alpha-2beta-1-gamma-1 kinase upto 5 uM in presence of saturating concentration of 200 uM AMP.
The target in assay [26] is Serine/threonine-protein kinase pim-3 (Homo sapiens) (UniProt Q86V86). The assay is described as follows: Inhibition of PIM3 at 10 uM. The procedure, abridged:
as §2

For assay [27], the species on record is Mus musculus. As to the kind of experiment: Effect on acetyl-CoA carboxylase phosphorylation in LKB1-/-mouse longus muscle tissue at 100 uM by Western blot. In kind it is tissue-based. The procedure, abridged: as §6
For assay [28], the species on record is Rattus norvegicus. As to the kind of experiment: Effect on GST fused rat AMPKalpha1 T172D mutant kinase.
Assay [29] is filed under the species Rattus norvegicus. The assay is described as follows: Protection against dephosphorylation of rat AMPK incubated with protein phosphatase 2Calpha at 1 uM in presence of magnesium. An outline of the steps: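 Purified rat liver AMPK incubated with recombinant protein phosphatase-2Cα (9 ng) plus 5 mM MgCl2 with or without 1 µM compound; remaining AMPK activity measured. Controls lacked Mg2+ or added 200 µM AMP.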

Assay [30] is filed under the species Mus musculus. The assay is described as follows: Effect on acetyl-CoA carboxylase phosphorylation in mouse embryonic fibroblasts expressing AMPK-alpha1+/+alpha2+/+ at 100 uM upto1 hrs by Western blot.
For assay [31], the system named is HeLa. As to the kind of experiment: Effect on AMPK activation in HeLa cells at 100 uM after 1 hr by immunoprecipitate kinase assay. In kind it is cell-based. The procedure, abridged: as §4

Sequence of 5'-AMP-activated protein kinase catalytic subunit alpha-1 (Rattus norvegicus) (P54645 whole entry, the tested form may be a part): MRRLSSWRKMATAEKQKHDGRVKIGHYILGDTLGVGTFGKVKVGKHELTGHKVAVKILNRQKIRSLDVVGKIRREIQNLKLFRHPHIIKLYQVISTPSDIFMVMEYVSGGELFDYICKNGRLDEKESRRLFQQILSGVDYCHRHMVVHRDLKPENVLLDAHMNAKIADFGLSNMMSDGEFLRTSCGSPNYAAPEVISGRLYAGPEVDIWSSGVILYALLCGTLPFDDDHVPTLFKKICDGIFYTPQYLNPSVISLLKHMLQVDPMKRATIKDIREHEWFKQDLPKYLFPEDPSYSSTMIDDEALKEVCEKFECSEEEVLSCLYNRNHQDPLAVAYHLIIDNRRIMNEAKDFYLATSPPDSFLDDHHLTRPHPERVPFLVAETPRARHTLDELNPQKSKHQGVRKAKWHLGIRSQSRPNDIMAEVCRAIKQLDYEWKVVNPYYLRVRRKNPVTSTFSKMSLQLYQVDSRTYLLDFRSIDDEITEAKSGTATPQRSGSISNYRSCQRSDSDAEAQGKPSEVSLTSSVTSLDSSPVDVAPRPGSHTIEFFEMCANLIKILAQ
Sequence of Serine/threonine-protein kinase pim-1 (Homo sapiens) (P11309 whole entry, looked up): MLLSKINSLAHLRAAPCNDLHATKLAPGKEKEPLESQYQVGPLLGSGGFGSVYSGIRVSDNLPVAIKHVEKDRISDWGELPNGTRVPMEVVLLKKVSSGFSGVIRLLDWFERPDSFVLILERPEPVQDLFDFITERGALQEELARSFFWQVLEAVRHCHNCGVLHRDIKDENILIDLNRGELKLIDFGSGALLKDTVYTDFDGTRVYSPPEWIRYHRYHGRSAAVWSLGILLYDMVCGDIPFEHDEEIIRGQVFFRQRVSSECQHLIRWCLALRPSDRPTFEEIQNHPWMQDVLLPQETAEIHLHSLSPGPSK

Consider `NC(=O)c1ncn([C@@H]2O[C@H](COP(=O)(O)O)[C@@H](O)[C@H]2O)c1N`, for which, in the assay listed under Mus musculus [1], the result was Active.

Take `CC(O)[C@]1(C)CC[C@H]([C@]2(C)CC[C@@H](C[C@H](O)[C@H](C)[C@H](O)[C@H](C)/C=C/C[C@@H](C)C[C@@H](C)/C(O)=C/C(=O)[C@@H](C)C[C@@H](C)C[C@H](C)CCC(=O)O)O2)O1` (single isomer, unassigned): the outcome with HeLa [2] and with HeLa [3] was Active.

Turning to `N#Cc1c(O)c2c(-c3ccc(-c4ccccc4O)cc3)csc2[nH]c1=O`, the result (in the assay filed under Mus musculus [4]; in assay [5]; in the assay filed under Rattus norvegicus [11]; in the assay listed under Mus musculus [12]; in the assay filed under Rattus norvegicus [16]; in the assay listed under Mus musculus [20]) was inactive. In addition, the outcome in the assay listed under Mus musculus [27] and in the assay listed under Rattus norvegicus [28] was inactive. Further, the result in the assay with HeLa [6], in the assay filed under Mus musculus [8], in the assay on HeLa [9], in the assay on Hepatocyte, in the assay on HeLa [10] and in the assay listed under Mus musculus [13] was Active. Besides, the result in the assay listed under Mus musculus [14], in the assay on HeLa [15], in the assay filed under Mus musculus [17], in the assay filed under Mus musculus [18], in the assay on HeLa [19] and in the assay listed under Mus musculus [21] was Active. Also, the outcome in the assay filed under Mus musculus [22], in the assay on HeLa [23], in the assay listed under Mus musculus [24], in the assay filed under Rattus norvegicus [29], in the assay listed under Mus musculus [30] and with HeLa [31] was Active. For the same molecule, the inhibition in assay [7] and in assay [26] was over 50% each time. Besides, the Activity in assay [25] was found to be 1.4.
